The source of these data is ChEMBL document CHEMBL1131090, “Discovery of N-[2-[5-[Amino(imino)methyl]-2-hydroxyphenoxy]-3, 5-difluoro-6-[3-(4, 5-dihydro-1-methyl-1H-imidazol-2-yl)phenoxy]pyridin-4-yl]-N-methylgl y cine (ZK-807834): a potent, selective, and orally active inhibitor of the blood coagulation enzyme factor Xa” (J Med Chem, 1998).

A short description of series [1]: Prothrombin time concentration to give a 2-fold extension activity against pooled lyophilized human plasma. The class given is functional. The essentials:
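Prothrombin time was measured in pooled lyophilized human plasma with Thromboplastin IS on an automated coagulation analyzer. The value is the inhibitor concentration that doubles PT.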

The target of the next series is Prothrombin (Homo sapiens, UniProt P00734). The experiment in a line: Inhibitory potency was measured against human thrombin. The essentials: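 Purified human thrombin (16 nM final) was assayed chromogenically with S-2302 (300 μM final) in 50 mM Tris-HCl pH 7.5, 150 mM NaCl, 2.5 mM CaCl2, 0.1% PEG 6000 at room temperature. Varying inhibitor concentrations were tested at a substrate level equal to Km, assuming a competitive mechanism, to derive Ki.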

Another series deals with Coagulation factor X (Homo sapiens, UniProt P00742). The experiment in a line: Inhibitory potency was measured against human coagulation factor X.
The nature of series [2]: Inhibitor plasma concentration was measured in dogs on 10 mg/kg oral dosing after 1 hr administration; uM. The series is classed as ADME, organism-based, Canis lupus familiaris. On the set-up: dose 10 mg/kg, route oral. The following applies: dog. The essentials:
(§1)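 Conscious beagles (10–16 kg) were given 10 mg/kg by oral gavage as homogeneous solutions in aqueous acid (n = 3). Plasma inhibitor concentrations were measured at the stated times by an ex vivo FXa inhibition activity assay. For ester/acid pairs, the value is the total ester plus acid concentration.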

The next series addresses T1, Serine protease 1 (Bos taurus, UniProt P00760).
T1 sequence (P00760 whole entry): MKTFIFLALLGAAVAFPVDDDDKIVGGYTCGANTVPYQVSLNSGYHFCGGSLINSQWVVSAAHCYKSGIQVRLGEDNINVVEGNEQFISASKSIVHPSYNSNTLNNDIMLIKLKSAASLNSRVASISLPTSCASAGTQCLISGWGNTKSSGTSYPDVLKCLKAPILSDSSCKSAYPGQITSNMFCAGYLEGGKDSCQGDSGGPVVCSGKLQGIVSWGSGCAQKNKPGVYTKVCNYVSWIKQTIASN
The experiment in a line: Inhibitory potency was measured against bovine trypsin.

The nature of series [3]: Inhibitor plasma concentration was measured in dogs on 10 mg/kg oral dosing after 2 hr administration; uM. The series is classed as ADME, organism-based, Canis lupus familiaris. Set-up: dose 10 mg/kg, route oral. The following applies: dog. In short, it runs like this: as §1
The nature of series [4]: plasma concentration was measured against the Nonhuman primates (baboon) using FXa inhibition assay after 1 hr; uM. The series is classed as ADME, organism-based, Papio. In short, it runs like this:
(§2)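 Baboons received a 10 mg/kg oral dose in 1.5% carboxymethylcellulose plus 1% Tween 80 via nasogastric tube (2–4 animals per compound). Plasma inhibitor concentration was determined at the stated times by FXa inhibition assay.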

A short description of series [5]: plasma concentration was measured against the Nonhuman primates (baboon) using FXa inhibition assay after 2 hr; uM. The series is classed as ADME, organism-based, Papio. The essentials:
as §2

Series [6] is described as follows: plasma concentration was measured against the Nonhuman primates (baboon) using FXa inhibition assay after 6 h; uM. The class given is ADME, organism-based, Papio. The essentials: as §2
A short description of series [7]: plasma concentration was measured against the Nonhuman primates (baboon) using FXa inhibition assay after 4 hr; uM. The series is classed as ADME, organism-based, Papio. In short, it runs like this:
as §2

The nature of series [8]: Inhibitor plasma concentration was measured in dogs on 10 mg/kg oral dosing after 4 hr administration; uM. The class given is ADME, organism-based, Canis lupus familiaris. The note with it: dog. Set-up: dose 10 mg/kg, route oral. In short, it runs like this:
as §1

A short description of series [9]: plasma concentration was measured against the Nonhuman primates (baboon) using FXa inhibition assay after 3 hr; uM. The class given is ADME, organism-based, Papio. The essentials:
as §2

A short description of series [10]: plasma concentration was measured against the Nonhuman primates (cynomolgus monkey) using HPLC after 1 hr; uM.

Chain of Coagulation factor X (P00742 41-179 limits assumed): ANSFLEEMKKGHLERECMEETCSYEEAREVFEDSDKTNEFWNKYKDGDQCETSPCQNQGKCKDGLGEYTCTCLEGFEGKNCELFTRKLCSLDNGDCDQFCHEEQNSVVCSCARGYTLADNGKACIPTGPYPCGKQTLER
Chain of Coagulation factor X (P00742 235-488 limits assumed): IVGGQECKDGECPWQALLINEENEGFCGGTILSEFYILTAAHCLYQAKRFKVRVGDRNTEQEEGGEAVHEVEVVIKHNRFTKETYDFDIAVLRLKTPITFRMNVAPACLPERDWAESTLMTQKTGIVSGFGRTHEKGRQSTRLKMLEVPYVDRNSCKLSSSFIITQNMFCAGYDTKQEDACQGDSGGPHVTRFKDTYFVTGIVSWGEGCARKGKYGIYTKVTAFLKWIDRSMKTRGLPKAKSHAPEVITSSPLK

Usually Ki stands for a dissociation constant, usually derived from enzyme kinetics or from competition with a known ligand. Turning to `CN(C)C(=O)c1cccc(Oc2nc(Oc3cc(C(=N)N)ccc3O)c(F)c(OC3CCN(CC(=O)O)CC3)c2F)c1`, the PT extension in series [1] turned out to be 850 nM. Also, the Ki at Prothrombin is 192 nM; at Coagulation factor X, 0.65 nM; on Serine protease 1, 770 nM. Moreover, the concentration at 1 h in series [2] was 300 nM. In [3], this compound came in with a concentration at 2 h of 100 nM.
For the compound `N=C(N)c1ccc(Oc2cccc(Oc3ccc(C(=N)N)cc3)n2)cc1`, the inhibition constant (Ki) at Prothrombin was found to be 550 nM; on Coagulation factor X it was 400 nM; at Serine protease 1 it was 2800 nM.
Turning to `Cn1ccnc1-c1cccc(Oc2cc(C(=O)O)cc(Oc3cc(C(=N)N)ccc3O)n2)c1`, the Ki at Prothrombin was determined as 180 nM; on Coagulation factor X, 9 nM; at Serine protease 1, 660 nM.
Take `N=C(N)c1ccc(O)c(Oc2cc(C(=O)O)cc(Oc3cccc(-n4ccnc4)c3)n2)c1`: the Ki came out at 1400 nM on Prothrombin, 26 nM on Coagulation factor X and 1200 nM on Serine protease 1.
For `COc1ccc(C(=N)N)cc1Oc1nc(Oc2cccc(C(=O)N(C)C)c2)c(F)c(C)c1F`, the inhibition constant Ki at Prothrombin was greater than 5000 nM; on Coagulation factor X, 740 nM; on Serine protease 1, 4300 nM.
Regarding `Cc1c(F)c(Oc2cccc(CN(C)C)c2)nc(Oc2cccc(C(=N)N)c2)c1F`, the figures for the Ki at Prothrombin and at Coagulation factor X were 22000 nM and 640 nM, respectively.
Take `N=C(N)c1ccc(O)c(Oc2cc(C(=O)O)cc(Oc3cccc(C4=NCCN4)c3)n2)c1`: the Ki was greater than 5000 nM at Prothrombin, 85 nM at Coagulation factor X and 1400 nM at Serine protease 1.
Regarding `N=C(N)c1ccc(Oc2cccc(Oc3cccc(C(=N)N)c3)n2)cc1`, the Ki at Prothrombin is 1200 nM; at Coagulation factor X it was 130 nM; at Serine protease 1, 1900 nM.
As to `CCOC(=O)[C@@H]1C[C@@H](Oc2c(F)c(Oc3cccc(C4=NCCN4C)c3)nc(Oc3cc(C(=N)N)ccc3O)c2F)CN1`, the concentration at 1 h in series [4] was 200 nM; in series [2], 3500 nM. Further, the concentration at 2 h in series [5] came out at 300 nM; in series [3], 3400 nM. Besides, the concentration at 6 h in series [6] stood at 300 nM. In series [1], this compound gave a PT extension of 300 nM. For the same compound, the concentration at 4 h in series [7] turned out to be 500 nM; in series [8], 2600 nM. Besides, the inhibitory constant (Ki) is 140 nM at Prothrombin, 0.43 nM at Coagulation factor X and 330 nM at Serine protease 1. This compound showed a concentration at 3 h in series [9] of 600 nM.
In series [1], `CCOC(=O)CN1CCC(Oc2c(F)c(Oc3cccc(C4=NCCN4C)c3)nc(Oc3cc(C(=N)N)ccc3O)c2F)CC1` had a PT extension of 240 nM. The compound further had a concentration at 4 h in [8] of 200 nM. The Ki stood at 190 nM on Prothrombin, 0.31 nM at Coagulation factor X and 300 nM on Serine protease 1. This compound also had a concentration at 1 h in series [2] of 300 nM. In [3], the concentration at 2 h amounted to 300 nM.
For the compound `CN1CCN=C1c1cccc(Oc2nc(Oc3cc(C(=N)N)ccc3O)c(F)c(O[C@H]3CN[C@H](C(=O)O)C3)c2F)c1`, in series [1], the PT extension came to 670 nM. In [8], the concentration at 4 h came out at 800 nM. Further, the inhibition constant (Ki) came to 250 nM on Prothrombin, 0.33 nM at Coagulation factor X and 310 nM on Serine protease 1. This compound returned a concentration at 1 h in [2] of 3200 nM. Besides, the concentration at 2 h in series [3] was 2200 nM.
Regarding `CN1CCN=C1c1cccc(Oc2nc(Oc3cc(C(=N)N)ccc3O)c(F)c(OC3CCN(CC(=O)O)CC3)c2F)c1`, the values for the concentration at 1 h in [4], in series [2] and in series [10] were 100 nM, 5500 nM and 100 nM, respectively. The concentration at 6 h in [6] is 700 nM. Besides, in [1], the PT extension stood at 220 nM. For the same compound, the concentration at 4 h in series [7] worked out at 200 nM; in series [8], 1200 nM. In addition, the Ki on Prothrombin was determined as 125 nM; at Coagulation factor X, 0.24 nM; at Serine protease 1 it was 330 nM. The concentration at 2 h in [3] was 3800 nM. Also, the concentration at 3 h in series [9] is 100 nM.
Regarding `CCOC(=O)[C@@H]1C[C@@H](Oc2c(F)c(Oc3cccc(C(=O)N(C)C)c3)nc(Oc3cc(C(=N)N)ccc3O)c2F)CN1`, the PT extension in series [1] is 1400 nM. The same compound returned a concentration at 4 h in series [8] of 100 nM. Further, the values for the inhibitory constant (Ki) on Prothrombin, at Coagulation factor X and at Serine protease 1 were 280 nM, 0.71 nM and 740 nM, respectively. Moreover, in series [2], the concentration at 1 h is 300 nM. The compound also came in with a concentration at 2 h in [3] of 200 nM.
Consider `CCOC(=O)CN(C)c1c(F)c(Oc2cccc(C3=NCCN3C)c2)nc(Oc2cc(C(=N)N)ccc2O)c1F`, for which, in series [1], the PT extension is on record as 630 nM. This compound displayed a concentration at 4 h in [8] of 100 nM. The inhibitory constant (Ki) at Prothrombin turned out to be 630 nM; on Coagulation factor X, 0.26 nM; at Serine protease 1, 240 nM. Moreover, the concentration at 1 h in series [2] came out at 200 nM. In addition, the concentration at 2 h in series [3] worked out at 200 nM.
For the compound `Cc1c(F)c(Oc2cccc(C(=O)N(C)C)c2)nc(Oc2cc(C(=N)N)ccc2O)c1F`, the Ki at Prothrombin and on Serine protease 1 was 1100 nM throughout.
Consider `N=C(N)c1cccc(Oc2nc(Oc3cccc(C(=N)N)c3)c(F)cc2F)c1`, for which the inhibition constant Ki turned out to be 37000 nM at Prothrombin, 24 nM on Coagulation factor X and 1200 nM at Serine protease 1.
In the same order, the values of `N=C(N)c1cccc(Oc2cc(C(=O)O)cc(Oc3cccc(C(=N)N)c3)n2)c1` are 27000 nM, 59 nM and 570 nM.
For `N=C(N)c1cccc(Oc2nc(Oc3cccc(C(=N)N)c3)c(Cl)cc2Cl)c1`, the Ki on Prothrombin was greater than 5000 nM; at Coagulation factor X it was 130 nM; on Serine protease 1, 2100 nM.
In the same order, the values of `Cc1c(F)c(Oc2cccc(C(=N)N)c2)nc(Oc2cccc(C(=N)N)c2)c1F` are 22000 nM, 13 nM and 810 nM.
For `N=C(N)c1ccc(Oc2nc(Oc3ccc(C(=N)N)cc3)c(Cl)cc2Cl)cc1`, the inhibition constant (Ki) came out at 1400 nM at Prothrombin, 620 nM on Coagulation factor X and 2700 nM on Serine protease 1.
For `N=C(N)c1cccc(Oc2cccc(Oc3cccc(C(=N)N)c3)n2)c1`, the inhibition constant Ki on Prothrombin amounted to 14000 nM; at Coagulation factor X it was 53 nM; at Serine protease 1, 1100 nM.
With `N=C(N)c1ccc(/C=C2/CCCC/C(=C/c3ccc(C(=N)N)cc3)C2=O)cc1`, the inhibition constant (Ki) on Coagulation factor X was 0.66 nM; on Serine protease 1 it was 33 nM.
`Cc1c(F)c(Oc2cccc(C(=N)N)c2)nc(Oc2cccc(C(=O)N(C)C)c2)c1F`: the Ki on Prothrombin stood at 15000 nM; on Coagulation factor X it was 80 nM; on Serine protease 1, 2700 nM.
`CN(C)C(=O)c1cccc(Oc2nc(Oc3cc(C(=N)N)ccc3O)c(F)c(N(C)CC(=O)O)c2F)c1` gave a PT extension in series [1] of 1000 nM. Moreover, the results for the Ki at Prothrombin, at Coagulation factor X and on Serine protease 1 were 4500 nM, 0.41 nM and 1100 nM, respectively. In series [2], the concentration at 1 h turned out to be 300 nM. Further, in series [3], the concentration at 2 h is 400 nM.
As to `CN(C)C(=O)c1cccc(Oc2cc(C(=O)O)cc(Oc3cc(C(=N)N)ccc3O)n2)c1`, the inhibitory constant (Ki) on Prothrombin amounted to 1100 nM; at Coagulation factor X it was 3.9 nM; at Serine protease 1, 300 nM.
On Coagulation factor X, `CNC(=O)c1cccc(Oc2nc(Oc3cccc(C(=N)N)c3)c(F)c(C)c2F)c1` showed an inhibitory constant (Ki) of 1300 nM.
With `Cc1c(F)c(Oc2cccc(C(=O)N(C)C)c2)nc(Oc2cc(C(=N)N)ccc2N)c1F`, the Ki is 2300 nM at Prothrombin, 14 nM on Coagulation factor X and 550 nM on Serine protease 1.
Regarding `Cc1c(F)c(Oc2cccc(C(=N)N)c2)nc(Oc2cccc(C(N)=O)c2)c1F`, the Ki is greater than 5000 nM on Prothrombin, 280 nM on Coagulation factor X and greater than 5000 nM at Serine protease 1.
For `Cc1c(F)c(Oc2ccccc2)nc(Oc2cccc(C(=N)N)c2)c1F`, the Ki on Prothrombin and on Coagulation factor X was greater than 5000 nM in each case.
`Cc1c(F)c(Oc2cccc(C(=N)N)c2)nc(Oc2cccc(N(C)C)c2)c1F`: the Ki on Prothrombin came out at 2600 nM; on Coagulation factor X, 160 nM; on Serine protease 1 it was 1900 nM.
Take `CN1CCN=C1c1cccc(Oc2cc(C(=O)O)cc(Oc3cc(C(=N)N)ccc3O)n2)c1`: the Ki on Prothrombin turned out to be 810 nM; on Coagulation factor X, 2.4 nM; on Serine protease 1, 220 nM.
